# Only some compounds are listed: those with a hit (about 1.1% of all), similar ones and a draw of the others.
# miR122 inh: inhibitors of miR-122 in Huh7 cells; activation (reporter increase), % at 12.5 µM; 340,000 compounds, 0.3% hits; Huh7 miR-122 Renilla luciferase sensor, 48 h; neutral wells = 0, positive control = 100;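 active = mean replicate activation score at least 90 and every replicate individually at or above 90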;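 also: higher luciferase means less miR-122 activity so hits act as miR-122 inhibitors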
# Keap1-Nrf2 PPI: Keap1-Nrf2 (human) interaction inhibition | 340,000 compounds, 0.15% hits | Keap1 Kelch-Nrf2 peptide fluorescence polarization, 1536-well | AID 504523 | inhibition, % at 9.4 µM; in the data active = inhibition above about 12%;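 also: human Keap1 Kelch domain with fluorescein labeled Nrf2 9mer peptide probe; 0% = neutral control wells and 100% = peptide positive control; higher means more block of Keap1 binding to Nrf2 peptide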
# Target sequence (Q14145 whole entry, looked up, the tested form may be a part): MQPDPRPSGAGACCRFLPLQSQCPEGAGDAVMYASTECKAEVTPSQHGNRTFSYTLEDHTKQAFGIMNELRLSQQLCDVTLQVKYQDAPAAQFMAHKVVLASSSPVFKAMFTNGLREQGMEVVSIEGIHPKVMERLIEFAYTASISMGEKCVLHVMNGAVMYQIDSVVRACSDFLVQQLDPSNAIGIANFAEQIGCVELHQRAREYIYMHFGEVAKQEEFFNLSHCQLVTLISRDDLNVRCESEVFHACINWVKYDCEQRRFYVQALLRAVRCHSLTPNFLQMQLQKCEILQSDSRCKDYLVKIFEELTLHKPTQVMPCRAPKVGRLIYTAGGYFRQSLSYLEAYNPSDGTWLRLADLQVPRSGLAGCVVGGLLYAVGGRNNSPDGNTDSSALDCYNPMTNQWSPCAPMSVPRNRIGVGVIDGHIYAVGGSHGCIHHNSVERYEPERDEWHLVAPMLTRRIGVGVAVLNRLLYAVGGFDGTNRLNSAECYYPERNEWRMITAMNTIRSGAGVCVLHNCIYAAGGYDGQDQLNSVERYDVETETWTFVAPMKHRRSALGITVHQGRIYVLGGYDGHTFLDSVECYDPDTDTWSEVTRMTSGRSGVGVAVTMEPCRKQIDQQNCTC
# CAL PDZ FP-1: blocks peptide binding to the human CAL PDZ domain. Q9HD26. purified CAL PDZ, TMR-peptide fluorescence polarization, 1 h. inhibition, % at 24.9 µM. 300,000 compounds, 0.92% hits. AID 602252;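 active = mean inhibition of at least 30% with at least half of replicates also reaching 30%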;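 also: 0% = DMSO neutral control and 100% = excess unlabeled competitor peptide PRC23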
# CAL PDZ FP-2: blocks peptide binding to human CAL PDZ domain; Q9HD26; purified CAL PDZ, TMR-peptide fluorescence polarization, 1 h; inhibition, % at 20 µM; 330,000 compounds, 0.02% hits; AID 504414;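 active = highest replicate inhibition of at least 40%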;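 also: plate controls were DMSO neutral control wells for no effect and unlabeled competitor peptide control wells for full effect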
#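 material = purified tagged CAL PDZ domain construct (CerCALP) | compound dosing = 20 µM, one dose | times = 1 h at RT | measured by = fluorescence polarization from S- and P-plane intensities, G-factor corrected | read-out = inhibition from polarization loss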
# C-LANA FP: inhibitors of KSHV LANA C-terminal domain DNA binding; MBP-C-LANA/FAM-LBS DNA binding, fluorescence polarization; inhibition, % at 9 µM; 340,000 compounds, 0.078% hits; AID 504423;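 active = highest replicate inhibition at or above 60% at 9 µM, even if other replicates fall short; inactive = all replicates below 60% inhibition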;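 also: 0% = neutral control wells and 100% = 4 µM acridine orange control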
# DNA intercal 2: counter-screen for C-LANA inhibitors: DNA intercalators; Acridine orange-DNA displacement, fluorescence polarization; AC50, µM (titrated, usually from 35 µM), for inactives: at the highest dose activity change, negative = inhibition; AID 588364; shares compounds with C-LANA FP; 20 tested, under 10 active;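 active = signal drop with an AC50 no more than ten times the top valid dose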
# Keap1 Kelch bind: binders of human Keap1 Kelch domain; shares compounds with Keap1-Nrf2 PPI; Keap1 Kelch thermal shift, delta Tm; active compounds read high; max delta Tm, degrees C; 400 compounds, 8% hits; in the data active = max delta Tm above about 0.48 degrees C
# Sypro dye melt: counter-screen for Keap1 thermal shift hits: dye-only artifacts | shares compounds with Keap1-Nrf2 PPI | Sypro Orange dye-only thermal melt, no protein, delta Tm; top dose 26 µM | 140 tested, under 10 active | delta Tm, degrees C (no concentration beside the values);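 active = at highest dose tested, delta Tm positive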
# Active calls of the source: *; nt = no result shown; ! = not active in a repeat; [ ] = remark or other dose.
SMILES,miR122 inh,Keap1-Nrf2 PPI,CAL PDZ FP-1,CAL PDZ FP-2,C-LANA FP,Keap1 Kelch bind,others
COc1ccccc1N(C)S(=O)(=O)c1ccc(C(=O)NCc2ccccc2CN2CCCC2)cc1,7,47*,nt,-1,30,-0.19,
C[C@H](CO)N1C[C@H](C)[C@@H](CN(C)C(=O)Nc2ccc(F)cc2)OCCCC[C@H](C)Oc2ccc(NC(=O)CCCN(C)C)cc2C1=O,1[16.7 µM],nt,nt,nt,nt,nt,
C[C@H](NS(=O)(=O)c1ccc(Cl)cc1)C(=O)OCC(=O)NC(=O)Nc1ccc2c(c1)OCCO2,nt,-4,-3,-1,-1,nt,
CCOc1ccc(CN2CCN(Cc3cccn3-c3ncccn3)CC2CCO)cc1 (configuration not stated),-1,-3,0,-2,1,nt,
Cc1noc(C)c1NC(=O)N(C)C[C@H]1Oc2ccc(NC(=O)Nc3ccc4c(c3)OCO4)cc2CC(=O)N([C@@H](C)CO)C[C@H]1C,5[16.7 µM],nt,nt,nt,nt,nt,
Cc1ccc(NC(=S)NCc2ccc(F)cc2)c(C)c1,3,22*,nt,-1,28,-0.16,Sypro dye melt=-24
CCOC(=O)C1=C(CSc2nc3c(cc2C#N)CN(C)CC3)OC(N)=C(C#N)C1c1ccncc1 (configuration not stated),0,17*,-6,-1,35,0.08,
C=CCn1c(=O)/c(=C/c2ccsc2)s/c1=C(\C#N)C(=O)NCCN1CCOCC1,-4,13*,nt,0,-3,-0.15,
COc1ccc(-c2ccc(NS(=O)(=O)c3cc([N+](=O)[O-])ccc3C)cc2)nn1,-3,-1,-2,-2,1,nt,
C[C@@H]1CN([C@H](C)CO)S(=O)(=O)c2ccc(-c3cccnc3)cc2O[C@@H]1CN(C)C(=O)NC1CCCCC1,27[16.7 µM],nt,nt,nt,nt,nt,
CCOC(=O)C(C)(C)N(Cc1ccccc1C)S(=O)(=O)c1ccc(Cl)c([N+](=O)[O-])c1,-22,27*,0,0,0,-0.13,Sypro dye melt=-27
COCC(=O)N(C)C[C@H]1Oc2ncc(C#Cc3ccccc3)cc2C(=O)N([C@H](C)CO)C[C@H]1C,27[16.7 µM],nt,nt,nt,nt,nt,
c1ccc(-c2cn3nc4c(nc3n2)CCCC4)cc1,-7,22*,-3,0,41,-0.13,Sypro dye melt=-30
Brc1ccc(-c2cn3nc4c(nc3n2)CCCC4)cc1,8,-1,-19,-5,16,nt,
CC1=CC(=C2N=C(c3ccccc3)OC2=O)C=C(C)O1,-6,17*,0,0,1,-0.13,
CCCCCSc1nnc2c(n1)OC(C)N(C(C)=O)c1ccccc1-2 (configuration not stated),2,13*,-2,0,0,-0.03,
COC(=O)c1ccc(OCC(=O)c2ccc(O)cc2O)cc1,-1,-8,-2,-4,1,nt,
Cc1ccc(-n2nnnc2SCC(=O)c2c(N)n(C3CC3)c(=O)[nH]c2=O)cc1,20,42*,nt,0,22,-0.08,
Oc1[nH]c2ccccc2c1N=Nc1ccccc1,4,20*,-1,0,3,-0.03,
Nc1c(C(=O)Nc2ccccc2F)sc2nc(Cc3ccccc3)cc(C(F)(F)F)c12,-1,33*,nt,0,44,-0.2,DNA intercal 2=19µM*
CCCNC(=O)NC[C@@H]1[C@H](c2ccc(C3=CCCC3)cc2)[C@H](CO)N1C(=O)CC,36[16.7 µM],nt,nt,nt,nt,nt,
Cc1ccc(S(=O)(=O)N2CCCCC2)cc1NC(=O)c1ccccc1Cl,19,31*,nt,1,23,-0.18,
CCOc1ccc(S(=O)(=O)Nc2cccc(C(=O)NCCCn3ccnc3)c2)cc1,3,27*,nt,0,12,0.01,
Cc1cccc(NC(=O)CCN2CCCCC2)c1,0,32*,nt,1,16,-0.1,Sypro dye melt=-26
CC(OC(=O)c1ccc([N+](=O)[O-])o1)C(=O)NC1CCCCC1C (configuration not stated),-4,21*,nt,1,10,-0.07,
SMILES,miR122 inh,Keap1-Nrf2 PPI,CAL PDZ FP-1,CAL PDZ FP-2,C-LANA FP,Keap1 Kelch bind,others
COc1ccccc1N/C(=N/S(=O)(=O)c1ccc(Cl)cc1)c1ccccc1,55,5,0,nt,-2,nt,
Cc1ccc(S(=O)(=O)Nc2ccc3c(c2)C(=O)N([C@H](C)CO)C[C@@H](C)[C@H](CN(C)S(=O)(=O)c2cccs2)O3)cc1,0[16.7 µM],nt,nt,nt,nt,nt,
COc1ccc(S(=O)(=O)NCC2CCCO2)cc1Cl (configuration not stated),49,-2,4,9,-1,nt,
O=S(Cc1ccccc1)CC(O)(c1ccccc1)c1ccccc1 (configuration not stated),8,1,5,0,1,nt,
CCN1CC=C2C(C1)C(c1ccc(Cl)s1)C(C#N)=C(N)C2(C#N)C#N (configuration not stated),-9,21*,-5,0,36,-0.04,
COc1ccc(NC(=O)Nc2ccc3c(c2)C(=O)N([C@H](C)CO)C[C@H](C)[C@@H](CN(C)C(=O)Nc2c(C)noc2C)OCCCC[C@H](C)O3)cc1,2[16.7 µM],nt,nt,nt,nt,nt,
COc1ccc(C(=O)Nc2ccc3c(c2)C(=O)N(C)C[C@@H](OC)[C@H](C)CN(C(C)=O)[C@H](C)CO3)cc1,-3[16.7 µM],nt,nt,nt,nt,nt,
O=C1c2cccc3c(O)ccc(c23)C(=O)N1c1ccc(Cl)cc1,-9,39*,-6,1,71,0.21,
Cc1c(N)cc(N)cc1C(=O)O,-8,15*,-1,-1,24,-0.15,
Clc1ccc(-c2noc(CN3CCOCC3)n2)cc1,-6,68*,nt,0,nt,-0.18,Sypro dye melt=-22
CC(=O)c1ccc2c(c1)C1C=CCC1C(C(=O)O)N2 (configuration not stated),-9,21*,-3,1,114*,2.1*,DNA intercal 2=2%;Sypro dye melt=-33
C[C@@H]1CN([C@@H](C)CO)C(=O)c2cccc(NC(=O)c3cnccn3)c2O[C@@H]1CN(C)S(=O)(=O)c1cn(C)cn1,-3[16.7 µM],nt,nt,nt,nt,nt,
COC(=O)C1=COC(C)C2CN3CCc4c([nH]c5ccccc45)C3CC12 (configuration not stated),1,15*,2,0,45,0.01,
CCOc1cc(NC(=O)c2ccco2)c(OCC)cc1NC(=O)c1cc(OC)c(OC)c(OC)c1,-21,5,3,0,0,nt,
COc1ccc(NC(=O)Nc2ccc3c(c2)C(=O)N([C@H](C)CO)C[C@@H](C)[C@H](CN(C)S(=O)(=O)c2ccc(OC)cc2)O3)cc1,18[16.7 µM],nt,nt,nt,nt,nt,
S=C1SCN(CC2CC2)CN1CC1CC1,nt,33*,-4,2,33,-0.15,
O=C1C=CC(=O)c2c(O)c(N3CCN(CCO)CC3)c(Cl)c(O)c21,-18,39*,1,3,4,-0.07,Sypro dye melt=-22
CCCCOc1ccc(C2OC34CCCCC3C(C#N)(C#N)C2(C#N)C(=N)O4)cc1 (configuration not stated),-4,27*,-4,-1,60*,0.03,Sypro dye melt=-27

# From PubChem
